{"source": "ChEMBL document CHEMBL1150225", "about": "“Cytotoxic cholestane glycosides from the bulbs of Ornithogalum saundersiae” (J Nat Prod, 2001)", "test_system": "HL-60", "test": "Cytotoxicity against human HL60 cells after 72 hrs by MTT assay", "type": "functional, cell-based", "settings": "HL-60, 72 h", "outline": "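HL-60 leukemia cells kept in RPMI 1640 with 10% fetal bovine serum, L-glutamine, 100 units/mL penicillin and 100 μg/mL streptomycin. Cells at 3 × 10^4 cells/mL exposed continuously to compound for 72 h. Growth read by MTT reduction. IC50 (50% inhibition) calculated from each compound's dose–response curve.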"}
{"smiles": "COc1ccc(C(=O)O[C@H]2[C@H](O[C@@H]3[C@@H](OC(C)=O)[C@H](O[C@H]4C[C@H]5[C@@H]6CC=C7C[C@@H](O)CC[C@]7(C)[C@H]6CC[C@]5(C)[C@@]4(O)[C@H](C)C(=O)CCC(C)C)OC[C@@H]3O)OC[C@@H](O[C@@H]3O[C@H](CO)[C@@H](O)[C@H](O)[C@H]3O)[C@@H]2O)cc1OC", "values": [{"measurement": "IC50", "result": 16, "unit": "nM"}]}
